ChEMBL document CHEMBL1126730, “Synthesis and pharmacological evaluation of 4a-phenanthrenamine derivatives acting at the phencyclidine binding site of the N-methyl-D-aspartate receptor complex” (J Med Chem, 1993)

What was measured:
[1] = biological target: Glutamate NMDA receptor; assay: Binding affinity towards PCP site of the NMDA receptor was measured by displacement of […] in […]; assay type: tissue-based, Brain
[2] = Partition coefficient (logP) (HPLC); assay type: physicochemical; settings: octanol/water
[3] = species on record: Mus musculus; assay: Testing for ataxia was done by using an inverted screen technique; assay type: functional
Summary of the method: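 Inverted-screen test in CF-1 mice (22-28 g), scored 5 min after retrobulbar test agent in 0.9% saline (5 mL/kg), immediately before NMDA injection.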

[4] = biological target: Glutamate NMDA receptor; assay: Ability to inhibit glutamate induced accumulation of [45 [Ca2+]] in cultured rat cortical neurons; assay type: functional
Summary of the method: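 Fetal rat cortical hemisphere dissociated cultures used on day 14-16 after plating. Medium was serum- and Mg-free HBSS with 1.4 mM CaCl2, pH 7.4 (35 mM bicarbonate), 37 °C, 5% CO2. Cells were exposed 30 min to 100 μM L-glutamate (final) plus [45Ca2+] (2 μCi/mL) ± test agent, washed with saline, lysed, and counted. Baseline was subtracted.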

[5] = biological target: T1, Glutamate NMDA receptor (Rattus norvegicus) (UniProt P35439+Q00959+Q00960+Q00961+Q62645+Q8VHN2+Q9R1M7); assay: Evaluated in vivo for its NMDA antagonist activity by the inhibition of NMDA-induced lethality in mice; assay type: functional, organism-based; settings: Mus musculus; target entry is the homologue from another species
Summary of the method: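 CF-1 mice, 22-28 g. Test agent or vehicle (0.9% saline, 5 mL/kg) was given by retrobulbar injection 5 min before a 25 mg/kg NMDA bolus given retrobulbar in the other eye. Endpoint was prevention of lethality.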

[6] = Partition coefficient was measured using a standard shake flask (SF) method at pH 7.4.; assay type: physicochemical; settings: octanol/water
Summary of the method: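 Shake-flask partitioning at pH 7.4.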

[7] = biological target: T1, Glutamate NMDA receptor (Rattus norvegicus); assay: Percent inhibition at PCP site of NMDA receptor complex was measured by displacement of […] in whole rat brain homogenate at 10 E-7 M; assay type: tissue-based
Summary of the method: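 [3H]TCP displacement from rat brain membrane preparation (cortical membranes in the methods; whole-brain homogenate in the assay description), following a previously published procedure.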

Compound | IC50 [1] [nM] | logP [2] | Ataxia [3] [mg/kg] | IC50 [4] [nM] | ED50 [5] [mg/kg] | logD [6] | inhibition [7] [%]
CNC12CC=CCC1CC(C)c1ccccc12 (stereo not drawn) | 654 | – | – | – | – | – | –
NC12CC=CCC1CCc1ccccc12 (stereo not drawn) | 87.5 | 2.75 | <1 | 2350 | 4.2 | – | –
CC1CC2CC=CCC2(N)c2ccccc21 (stereo not drawn) | 2460 | 3.4 | – | – | – | 1.89 | –
c1ccc(C2(N3CCCCC3)CCCCC2)cc1 [PHENCYCLIDINE] | – | – | 1 | 200 | 0.55 | – | –
CN(C)C12CCCCC1CCc1ccccc12 (stereo not drawn) | 21 | – | <0.3 | 1630 | 1.6 | – | –
CNC12CCCCC1CCc1ccc(O)cc12 (stereo not drawn) | 2.07 | 2.56 | 0.58 | 64 | 0.89 | 0.31 | –
CNC1(C)c2ccccc2CCC12CCCC2 (stereo not drawn) | – | – | – | – | – | – | 5
NC12CCCCC1CCc1ccccc12 (stereo not drawn) [listing 1 of 2 here] | – | – | – | – | 0.64 | – | –
CNC12CCC(CN)CC1CCc1ccccc12 (stereo not drawn) | – | 2 | – | – | – | – | 8
NC12CCCCC1CCc1ccccc12 (single isomer, unassigned; form 2) [listing 1 of 2 here] | 113 | – | <3 | 2250 | – | – | –
CNC12CCCCC1CCc1ccccc12 (stereo not drawn) | 14.7 | 3.25 | 0.44 | 310 | 0.54 | – | –
COc1ccc2c(c1)C1(N)CC=CCC1CC2 (stereo not drawn) | 46 | – | 2.1 | 850 | 2.1 | – | –
NC12CCCCC1CCc1sccc12 (stereo not drawn) | 43 | 3.02 | 3 | 1570 | 0.97 | 0.66 | –
NC1c2ccccc2CCC12CCCC2 (stereo not drawn) | – | – | – | – | – | – | 8
CNC12CCCCC1CSc1ccccc12 (stereo not drawn) | 62 | 3.88 | 1.5 | 710 | 0.7 | 1.54 | –
CNC12CC=CCC1CC(C)(C)c1ccccc12 (stereo not drawn) | – | – | – | – | – | – | 0
NC12CCCCC1CCc1ccccc12 (single isomer, unassigned; form 1) [listing 1 of 2 here] | 11.3 | – | <0.3 | 480 | – | – | –
NC12CCCCC1CCc1ccccc12 (single isomer, unassigned; form 2) [listing 2 of 2 here] | – | – | – | – | 10 | – | –
CNC12CCCCC1CC(C)c1ccccc12 (stereo not drawn) | 317 | – | – | – | – | – | –
NC12CC=CCC1CCc1ccc(O)cc12 (stereo not drawn) | 28 | – | 1.5 | 1600 | 4.6 | – | –

Compound | IC50 [1] [nM] | logP [2] | Ataxia [3] [mg/kg] | IC50 [4] [nM] | ED50 [5] [mg/kg] | logD [6] | inhibition [7] [%]
CNC12CCCCC1CCc1ccc(OC)cc12 (stereo not drawn) | 5.8 | 3.75 | 0.4 | 1110 | 1 | 1.51 | –
CC1(C)CC2CCCCC2(N)c2ccccc21 (stereo not drawn) | 37000 | – | – | – | – | – | –
CNC12CC=CCC1CCc1ccc(OC)cc12 (stereo not drawn) | 21 | – | 1 | 410 | 4.1 | – | –
CNC12CC=CCC1CCc1ccccc12 (stereo not drawn) | 27.3 | 3.07 | 0.6 | 400 | 1.8 | – | –
NC12CCCCC1CCc1ccc(O)cc12 (stereo not drawn) | 7.5 | – | 3 | 520 | 5.5 | – | –
CNC12CCCCC1CC(=O)c1ccccc12 (stereo not drawn) | 270 | 2.41 | – | – | – | 0.78 | –
NC12CC=CCC1CSc1ccccc12 (stereo not drawn) | 101 | – | – | 1700 | – | – | –
CN[C@@]12CCCCC1CSc1ccccc12 (stereo partly drawn) | 199 | – | – | – | – | – | –
CN[C@@]12CCCCC1CCc1ccccc12 (stereo partly drawn) | 41.5 | – | 1 | 810 | 0.97 | – | –
CNC12CCCCC1CCc1sccc12 (stereo not drawn) | 31 | – | 1 | 350 | 0.89 | – | –
CN[C@]12CCCCC1CCc1ccccc12 (stereo partly drawn) | 7.47 | – | 0.18 | 180 | 0.39 | – | –
CC1CC2CCCCC2(N)c2ccccc21 (stereo not drawn) | 508 | 3.59 | – | – | – | 1.61 | –
NC12CCCCC1COc1ccccc12 (stereo not drawn) | 178 | – | 10 | – | 5.7 | – | –
CNC1c2ccccc2CCC12CCCC2 (stereo not drawn) | – | – | – | – | – | – | 8
CC1(N)c2ccccc2CCC12CCCC2 (stereo not drawn) | – | – | – | – | – | – | 5
CNC12CC(O)CCC1CCc1ccccc12 (stereo not drawn) | 500 | 2.37 | – | – | – | – | –
NC12CCCCC1CSc1ccccc12 (stereo not drawn) | 80.6 | – | 4.7 | 1870 | 2.9 | – | –
NCC1CCC2(N)c3ccccc3CCC2C1 (stereo not drawn) | – | – | – | – | – | – | 1
CNC1(c2ccccc2Cl)CCCCC1=O (stereo not drawn) [KETAMINE] | – | – | 10 | 8860 | 6 | 2.18 | –
NC12CCCCC1CCc1ccccc12 (single isomer, unassigned; form 1) [listing 2 of 2 here] | – | – | – | – | 1.3 | – | –

Compound | IC50 [1] [nM] | logP [2] | Ataxia [3] [mg/kg] | IC50 [4] [nM] | ED50 [5] [mg/kg] | logD [6] | inhibition [7] [%]
CN[C@]12CCCCC1Cc1ccccc12 (stereo partly drawn) | 10.1 | – | – | 120 | 0.1 | – | –
CNC12CC=CCC1CSc1ccccc12 (stereo not drawn) | 69 | – | 1.8 | 420 | 2 | – | –
CNC12CC=CCC1COc1ccccc12 (stereo not drawn) | 122 | – | – | – | – | – | –
CN[C@]12CCCCC1CSc1ccccc12 (stereo partly drawn) | 30 | – | – | – | – | – | –
CNC12CCCCC1CC(O)c1ccccc12 (stereo not drawn) | 1490 | 1.84 | – | – | – | 0.73 | –
NC1c2ccccc2CCC12CCCCC2 (stereo not drawn) | 3400 | – | – | – | – | – | –
CNC12CC=CCC1CCc1sccc12 (stereo not drawn) | 57 | – | – | – | – | – | –
NC12CC=CCC1COc1ccccc12 (stereo not drawn) | 399 | – | – | – | – | – | –
CCNC12CCCCC1CCc1ccccc12 (stereo not drawn) | 199 | 3.41 | – | – | – | 1.15 | –
C[C@]12N[C@H](Cc3ccccc31)c1ccccc12 [DIZOCILPINE] | – | – | 0.3 | – | – | – | –
CNC12CCCCC1COc1ccccc12 (stereo not drawn) | 113 | 3.31 | 0.63 | 2300 | 3.7 | 0.96 | –
CNC12CCCCC1CCc1c(C)cc(OC)cc12 (stereo not drawn) | 53.5 | 4.02 | 3.3 | 930 | 5.6 | 1.72 | –
CNC12CCCCC1Sc1ccccc12 (stereo not drawn) | – | – | – | 210 | 0.41 | – | –
CCNC12CCCCC1CSc1ccccc12 (stereo not drawn) | 523 | – | – | – | – | – | –
COc1ccc2c(c1)C1(N)CCCCC1CC2 (stereo not drawn) | 18 | – | 1.3 | 440 | 1.2 | – | –
CNC12CCCCC1CC(C)(C)c1ccccc12 (stereo not drawn) | 20800 | – | – | – | – | – | –
C=CCNC12CCCCC1CCc1ccccc12 (stereo not drawn) | 86 | – | <1 | 920 | 10 | – | –
NC12CCCCC1CCc1ccccc12 (stereo not drawn) [listing 2 of 2 here] | 25.4 | 2.92 | 0.55 | 370 | – | – | –
N#CC1CCC2(N)c3ccccc3CCC2C1 (stereo not drawn) | – | – | – | – | – | – | 2
c1ccc2c(c1)CCC1CCCCC21N1CCCCC1 (stereo not drawn) | – | – | – | – | – | – | 7
